According to ChEMBL document CHEMBL4834428:

How the values were obtained:
[1] = compound: N#Cc1ccccc1CN1CC(C(N)=O)Oc2ccccc21; assay: Uncompetitive inhibition of His6-tagged SIRT1 (unknown origin) expressed in Escherichia coli BL21 (DE3) assessed as change in Vmax at 800 nM measured every 2 mins for 30 mins in presence of NAD+ and ATP by […] based Michaelis-Menten analysis (reference value: 860 to 1326 AU/min); details: Homo sapiens
How it was run: (§1)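 Continuous assay, triplicates: 100 nM His6-SirT1 catalytic domain, ~270 nM FLucK529ac, inhibitor 100–1600 nM in sirtuin buffer 2 plus luciferase buffer (0.5 mM ATP, 0.5 mM luciferin, pH 7.8).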

[2] = compound: N#Cc1ccccc1CN1CC(C(N)=O)Oc2ccccc21; assay: Uncompetitive inhibition of His6-tagged SIRT1 (unknown origin) expressed in Escherichia coli BL21 (DE3) assessed as change in Vmax at 1600 nM measured every 2 mins for 30 mins in presence of NAD+ and ATP by […] based Michaelis-Menten analysis (reference value: 860 to 1326 AU/min); details: Homo sapiens; how it was run: as §1
[3] = compound: N#Cc1ccccc1CN1CC(C(N)=O)Oc2ccccc21; assay: Uncompetitive inhibition of His6-tagged SIRT1 (unknown origin) expressed in Escherichia coli BL21 (DE3) assessed as change in Km at 800 nM measured every 2 mins for 30 mins in presence of NAD+ and ATP by […] based Michaelis-Menten analysis (reference value: 54.3 to 57.6 uM); details: Homo sapiens; how it was run: as §1
[4] = compound: N#Cc1ccccc1CN1CC(C(N)=O)Oc2ccccc21; assay: Uncompetitive inhibition of His6-tagged SIRT1 (unknown origin) expressed in Escherichia coli BL21 (DE3) assessed as change in Km at 1600 nM measured every 2 mins for 30 mins in presence of NAD+ and ATP by […] based Michaelis-Menten analysis (reference value: 54.3 to 57.6 uM); details: Homo sapiens; how it was run: as §1
[5] = substrate: N#Cc1ccccc1CN1CC(C(N)=O)Oc2ccccc21; details: Homo sapiens; dose 100.0 nM, time 30.0 min
[6] = substrate: N#Cc1ccccc1CN1CC(C(N)=O)Oc2ccccc21; details: Homo sapiens; dose 200.0 nM, time 30.0 min
[7] = substrate: N#Cc1ccccc1CN1CC(C(N)=O)Oc2ccccc21; details: Homo sapiens; dose 400.0 nM, time 30.0 min
[8] = substrate: N#Cc1ccccc1CN1CC(C(N)=O)Oc2ccccc21; details: Homo sapiens; dose 100.0 nM, time 30.0 min; remark: listed apart in the source
[9] = substrate: N#Cc1ccccc1CN1CC(C(N)=O)Oc2ccccc21; details: Homo sapiens; dose 200.0 nM, time 30.0 min; remark: listed apart in the source
[10] = substrate: N#Cc1ccccc1CN1CC(C(N)=O)Oc2ccccc21; details: Homo sapiens; dose 400.0 nM, time 30.0 min; remark: listed apart in the source

B1: NAD-dependent protein deacetylase sirtuin-1 (Homo sapiens), Q96EB6 (protein)
chain: MADEAALALQPGGSPSAAGADREAASSPAGEPLRKRPRRDGPGLERSPGEPGGAAPEREVPAAARGCPGAAAAALWREAEAEAAAAGGEQEAQATAAAGEGDNGPGLQGPSREPPLADNLYDEDDDDEGEEEEEAAAAAIGYRDNLLFGDEIITNGFHSCESDEEDRASHASSSDWTPRPRIGPYTFVQQHLMIGTDPRTILKDLLPETIPPPELDDMTLWQIVINILSEPPKRKKRKDINTIEDAVKLLQECKKIIVLTGAGVSVSCGIPDFRSRDGIYARLAVDFPDLPDPQAMFDIEYFRKDPRPFFKFAKEIYPGQFQPSLCHKFIALSDKEGKLLRNYTQNIDTLEQVAGIQRIIQCHGSFATASCLICKYKVDCEAVRGDIFNQVVPRCPRCPADEPLAIMKPEIVFFGENLPEQFHRAMKYDKDEVDLLIVIGSSLKVRPVALIPSSIPHEVPQILINREPLPHLHFDVELLGDCDVIINELCHRLGGEYAKLCCNPVKLSEITEKPPRTQKELAYLSELPPTPLHVSEDSSSPERTSPPDSSVIVTLLDQAAKSNDDLDVSESKGCMEEKPQEVQTSRNVESIAEQMENPDLKNVGSSTGEKNERTSVAGTVRKCWPNRVAKEQISRRLDGNQYLFLPPNRYIFHGAEVYSDSEDDVLSSSSCGSNSDSGTCQSPSLEEPMEDESEIEEFYNGLEDEPDVPERAGGAGFGTDGDDQEAINEAISVKQEVTDMNYPSNKS
Q: With B1 as the protein, how does the Vmax [1] read?
A: 304 AU/min

Q: What about the Vmax [2] of the same protein?
A: 208 AU/min

Q: What about the Km [3] of the same protein?
A: 10 µM

Q: And the Km [4]?
A: 4.9 µM

Q: And the Vmax [5]?
A: 864 AU/min

Q: And the Vmax [6]?
A: 673 AU/min

Q: What about the Vmax [7] of the same protein?
A: 522 AU/min

Q: And the Km [8]?
A: 47.7 µM

Q: What about the Km [9] of the same protein?
A: 34.6 µM

Q: And the Km [10]?
A: 23.8 µM
